Active and inactive are the calls of the source. The rule behind the calls is not given here.

These results are taken from ChEMBL document CHEMBL3244388, “Synthesis and antihypertensive activity of 2-benzamido-1,2,3,4,6,7,12,12b-octahydroindolo[2,3-a]quinolizines” (J Med Chem, 1979).

In data set [1] the test system is Rattus norvegicus. Nature of the data set: Antihypertensive activity in spontaneous hypertensive rat assessed as change in systolic blood pressure at 25 mg/kg, po administered […] measured 2 hrs post last dose on day 3 by tail-cuff method relative to vehicle-treated control. In kind it is functional, Artery. An outline of the steps: (§1)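 Spontaneously hypertensive rats, pre-trained for 2 weeks; animals with baseline below 175 mmHg excluded. Oral dosing at 0 h on days 1, 2 and 3, six rats per group. After warming (20 min, 40 °C), systolic pressure was read by tail-cuff with microphone, 3–5 readings averaged. Readings at 0 h on days 1 and 3 and 2 h post-dose on day 3 were compared with 0-h controls by paired t test; a drop over 15 mmHg counted as active.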

Data set [2] deals with Rattus norvegicus. Nature of the data set: Antihypertensive activity in spontaneous hypertensive rat assessed as change in systolic blood pressure at 50 mg/kg, po […] measured 2 hrs post last dose on day 3 by tail-cuff method relative to vehicle-treated control. In kind it is functional, Artery. An outline of the steps: as §1
The test system of data set [3] is Rattus norvegicus. Nature of the data set: Toxicity in spontaneous hypertensive rat assessed as mortality at 50 mg/kg, po administered on […] measured 2 hrs post last dose on day 3. In kind it is organism-based. Details: dose 50 mg/kg, route oral. The following applies: in vivo. An outline of the steps:
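Genetically spontaneously hypertensive rats, each trained for 2 weeks to set baseline; animals below 175 mmHg were excluded. Groups of six were dosed orally at 0 h on days 1, 2 and 3. Systolic pressure was read by indirect tail-cuff after 20 min conditioning at 40 °C, 3–5 readings averaged, at 0 h on days 1 and 3 and 2 h post-dose on day 3.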

A further data set is filed under the species Felis catus. Nature of the data set: Inhibition of cat spleen alpha-adrenergic receptor. The data set is classed as tissue-based.
The subject of another data set is Canis familiaris. Nature of the data set: Inhibition of alpha-adrenergic receptor in iv dosed dog. In kind it is functional, organism-based. The conditions noted are these: Canis lupus familiaris.
In data set [4] the test system is Rattus norvegicus. Nature of the data set: Antihypertensive activity in spontaneous hypertensive rat assessed as change in systolic blood pressure at 15 mg/kg, po […] measured 2 hrs post last dose on day 3 by tail-cuff method relative to vehicle-treated control. The data set is classed as functional, Artery. In short, it runs like this:
as §1

The test system of data set [5] is Rattus norvegicus. Nature of the data set: Antihypertensive activity in spontaneous hypertensive rat assessed as change in systolic blood pressure at 5 mg/kg, po administered […] measured 2 hrs post last dose on day 3 by tail-cuff method relative to vehicle-treated control. The data set is classed as functional, Artery. In short, it runs like this:
as §1

The test system of data set [6] is Rattus norvegicus. Nature of the data set: Antihypertensive activity in spontaneous hypertensive rat assessed as change in systolic blood pressure at 10 mg/kg, po […] measured 2 hrs post last dose on day 3 by tail-cuff method […]. In kind it is functional, Artery. In short, it runs like this:
as §1

Turning to `COc1cc(C(=O)N[C@@H]2CCN3CCc4c([nH]c5ccccc45)[C@@H]3C2)cc(OC)c1OC`, the Activity with Rattus norvegicus [1] is recorded as -25 mmHg.
As to `O=C(NC1CCN2CCc3c([nH]c4ccccc34)[C@@H]2C1)c1ccco1` (stereo partly drawn), the Activity with Rattus norvegicus [2] was determined as 0 mmHg.
`CN(C#N)[C@@H]1CCN2CCc3c([nH]c4ccccc34)[C@@H]2C1`: the results for the Activity in the data set on Rattus norvegicus [2] and in the data set on Rattus norvegicus [3] were -51 mmHg and “Toxic”, respectively.
With `Cc1cccc(C(=O)N[C@@H]2CCN3CCc4c([nH]c5ccccc45)[C@@H]3C2)c1`, the Activity in the data set on Rattus norvegicus [2] is given as -49 mmHg.
In the case of `c1ccc(N[C@H]2CCN3CCc4c([nH]c5ccccc45)[C@@H]3C2)cc1`, the Activity in the data set on Rattus norvegicus [1] came out at 5.75 mmHg.
The same measure, in the same setting: next, `NC1CCN2CCc3c([nH]c4ccccc34)[C@@H]2C1` (stereo partly drawn): -9.5 mmHg; `c1ccc(NC2CCN3CCc4c([nH]c5ccccc45)[C@@H]3C2)cc1` (stereo partly drawn): -25 mmHg.
For the molecule `CN(C(=O)c1cccc(C(F)(F)F)c1)C1CCN2CCc3c([nH]c4ccccc34)[C@@H]2C1` (stereo partly drawn), the inhibition result in the data set listed under Felis catus and in the data set on Canis familiaris was “Active” in each case. Moreover, the results for the Activity in the data set on Rattus norvegicus [2] and in the data set on Rattus norvegicus [1] were -48 mmHg and -56 mmHg, respectively.
With `CCNC1CCN2CCc3c([nH]c4ccccc34)[C@@H]2C1` (stereo partly drawn), the Activity with Rattus norvegicus [2] was -4 mmHg.
As for `CN(C(=O)c1cccc(Cl)c1)C1CCN2CCc3c([nH]c4ccccc34)[C@@H]2C1` (stereo partly drawn), the figures for the Activity with Rattus norvegicus [2] and in the data set on Rattus norvegicus [1] were -79 mmHg and -54 mmHg, respectively.
For the molecule `O=C(N[C@@H]1CCN2CCc3c([nH]c4ccccc34)[C@@H]2C1)c1ccc(Cl)cc1`, the Activity with Rattus norvegicus [2] was -3 mmHg.
On the same count and under the same terms, as for `O=C(N[C@@H]1CCN2CCc3c([nH]c4ccccc34)[C@@H]2C1)c1ccccc1Cl`, the figure is -26 mmHg.
In the case of `CN(C(=O)c1ccccc1)[C@H]1CCN2CCc3c([nH]c4ccccc34)[C@@H]2C1`, the Activity with Rattus norvegicus [4] is -17 mmHg.
Turning to `O=C(c1ccccc1)N(C1CC1)C1CCN2CCc3c([nH]c4ccccc34)[C@@H]2C1` (stereo partly drawn), the Activity with Rattus norvegicus [2] is given as -26 mmHg.
As for `COc1ccc(C(=O)N[C@@H]2CCN3CCc4c([nH]c5ccccc45)[C@@H]3C2)cc1`, the Activity in the data set on Rattus norvegicus [1] was found to be 10 mmHg.
On to `CCCN(C(=O)c1ccccc1)C1CCN2CCc3c([nH]c4ccccc34)[C@@H]2C1` (stereo partly drawn), for which, in the data set on Rattus norvegicus [2], the Activity is listed as -16 mmHg.
On the same count and under the same terms, as for `c1ccc(CCNC2CCN3CCc4c([nH]c5ccccc45)[C@@H]3C2)cc1` (stereo partly drawn), the figure is -16 mmHg.
With `COc1ccc(C(=O)N(C)[C@@H]2CCN3CCc4c([nH]c5ccccc45)[C@@H]3C2)cc1`, the Activity with Rattus norvegicus [5] is -53 mmHg; in the data set on Rattus norvegicus [2], -50 mmHg; in the data set with Rattus norvegicus [1] it was -72 mmHg; with Rattus norvegicus [6], -86 mmHg. Besides, the inhibition result in the data set listed under Felis catus and in the data set on Canis familiaris was “Active” throughout.
With `CCn1c2c(c3ccccc31)CCN1CCC(N(C)C(=O)c3ccccc3)C[C@@H]21` (stereo partly drawn), the values for the Activity in the data set with Rattus norvegicus [2] and with Rattus norvegicus [1] were -67 mmHg and -63 mmHg, respectively.
Regarding `CN(C(=O)c1ccccc1Cl)C1CCN2CCc3c([nH]c4ccccc34)[C@@H]2C1` (stereo partly drawn), the Activity with Rattus norvegicus [1] is -13 mmHg.
Same read-out and setting: next, `Cc1ccc(C(=O)N[C@H]2CCN3CCc4c([nH]c5ccccc45)[C@@H]3C2)cc1`: -32 mmHg.
With `O=C(N[C@H]1CCN2CCc3c([nH]c4ccccc34)[C@@H]2C1)c1ccccc1Br`, the Activity in the data set on Rattus norvegicus [2] is 18 mmHg.
In the case of `Cc1ccccc1C(=O)N(C)C1CCN2CCc3c([nH]c4ccccc34)[C@@H]2C1` (stereo partly drawn), the Activity with Rattus norvegicus [2] is reported as -44 mmHg.
Still for that read-out and setting: next, `Nc1ccc(C(=O)N[C@@H]2CCN3CCc4c([nH]c5ccccc45)[C@@H]3C2)cc1`: -31 mmHg.
Same read-out and setting: next, `CNC1CCN2CCc3c([nH]c4ccccc34)[C@@H]2C1` (stereo partly drawn): -18 mmHg; `CN(C(=O)c1ccc(F)cc1)C1CCN2CCc3c([nH]c4ccccc34)[C@@H]2C1` (stereo partly drawn): -20 mmHg.
Consider `O=C(Nc1ccccc1)N[C@H]1CCN2CCc3c([nH]c4ccccc34)[C@@H]2C1`, for which the Activity in the data set on Rattus norvegicus [1] was -6 mmHg.
In the case of `O=C(Nc1ccccc1)N[C@@H]1CCN2CCc3c([nH]c4ccccc34)[C@@H]2C1`, in the data set on Rattus norvegicus [2], the Activity is -22 mmHg.
The same measure, in the same setting: next, `O=C(N[C@@H]1CCN2CCc3c([nH]c4ccccc34)[C@@H]2C1)c1cccc(C(F)(F)F)c1`: -3 mmHg.
Regarding `CN(C(=O)c1cccc(F)c1)C1CCN2CCc3c([nH]c4ccccc34)[C@@H]2C1` (stereo partly drawn), the Activity with Rattus norvegicus [2] is reported as -110 mmHg; in the data set on Rattus norvegicus [1], -76 mmHg.
Take `Cl.O=C(NC1CCN(CCc2c[nH]c3ccccc23)CC1)c1ccccc1` [INDORAMIN HYDROCHLORIDE]: the Activity in the data set on Rattus norvegicus [2] is -79 mmHg.
Same read-out and setting: next, `O=C(N[C@@H]1CCN2CCc3c([nH]c4ccccc34)[C@@H]2C1)c1ccccc1`: 1 mmHg.
For the molecule `CCN(C(=O)c1ccccc1)C1CCN2CCc3c([nH]c4ccccc34)[C@@H]2C1` (stereo partly drawn), the Activity is given as -83 mmHg with Rattus norvegicus [2] and -92 mmHg with Rattus norvegicus [1].
Consider `CCn1c2c(c3ccccc31)CCN1CCC(NC)C[C@@H]21` (stereo partly drawn), for which the Activity in the data set on Rattus norvegicus [2] is -30 mmHg.
For the molecule `CN(C(=O)c1ccc(Cl)cc1)C1CCN2CCc3c([nH]c4ccccc34)[C@@H]2C1` (stereo partly drawn), in the data set with Rattus norvegicus [2], the Activity is listed as -6 mmHg.
Turning to `O=C(N[C@@H]1CCN2CCc3c([nH]c4ccccc34)[C@@H]2C1)c1ccccc1Br`, the Activity with Rattus norvegicus [2] is on record as -24 mmHg.
For the molecule `c1ccc(CNC2CCN3CCc4c([nH]c5ccccc45)[C@@H]3C2)cc1` (stereo partly drawn), the Activity in the data set on Rattus norvegicus [2] was -53 mmHg; in the data set with Rattus norvegicus [1], -8 mmHg.
On to `CN(C(=O)c1ccccc1)[C@@H]1CCN2CCc3c([nH]c4ccccc34)[C@@H]2C1`, for which the Activity is on record as -19 mmHg in the data set with Rattus norvegicus [5], -103 mmHg with Rattus norvegicus [2] and -41 mmHg with Rattus norvegicus [6]. The inhibition entry in the data set listed under Felis catus and in the data set on Canis familiaris was “Active” throughout.
For the molecule `Cc1ccccc1C(=O)N[C@@H]1CCN2CCc3c([nH]c4ccccc34)[C@@H]2C1`, the Activity in the data set with Rattus norvegicus [2] amounted to 13 mmHg.
On the same count and under the same terms, next, `COc1cccc(C(=O)N[C@@H]2CCN3CCc4c([nH]c5ccccc45)[C@@H]3C2)c1`: -18 mmHg.
In the case of `O=C(N[C@@H]1CCN2CCc3c([nH]c4ccccc34)[C@@H]2C1)c1ccc(F)cc1`, the Activity in the data set on Rattus norvegicus [1] was -24 mmHg.
With `CCCNC1CCN2CCc3c([nH]c4ccccc34)[C@@H]2C1` (stereo partly drawn), the Activity in the data set on Rattus norvegicus [2] was determined as 27 mmHg.
Turning to `Cl.O=C(N[C@@H]1CCN2CCc3c([nH]c4ccccc34)[C@@H]2C1)c1ccc([N+](=O)[O-])cc1`, the Activity with Rattus norvegicus [2] turned out to be 15 mmHg.
As to `Cc1cccc(C(=O)N[C@H]2CCN3CCc4c([nH]c5ccccc45)[C@@H]3C2)c1`, the Activity in the data set on Rattus norvegicus [1] was -53 mmHg.
Turning to `Cc1ccc(C(=O)N[C@@H]2CCN3CCc4c([nH]c5ccccc45)[C@@H]3C2)cc1`, the Activity in the data set on Rattus norvegicus [2] is on record as -18 mmHg.
With `O=C1c2ccccc2CN1[C@@H]1CCN2CCc3c([nH]c4ccccc34)[C@@H]2C1`, the Activity in the data set with Rattus norvegicus [2] was 2 mmHg.
Same read-out and setting: next, `CC(=O)NC1CCN2CCc3c([nH]c4ccccc34)[C@@H]2C1` (stereo partly drawn): -20 mmHg; `O=C(N[C@@H]1CCN2CCc3c([nH]c4ccccc34)[C@@H]2C1)c1ccc2c(c1)OCO2`: -52 mmHg; `CN(Cc1ccccc1)[C@@H]1CCN2CCc3c([nH]c4ccccc34)[C@@H]2C1`: -54 mmHg.
The same measure, in the same setting: next, `c1ccc2c3c([nH]c2c1)[C@@H]1CC(NC2CC2)CCN1CC3` (stereo partly drawn): -25 mmHg.
